From publication PMC7787347 (Journal of medicinal chemistry, 2018)
“Also recorded” adds a separate entry of the source.

Key:
HCT116 = conditions: read-out: MTs IC50 ± SD HCT116; Wnt/β-catenin hyperactive, 72 h; cited from earlier work
MDA-MB-231 = conditions: read-out: MTs IC50 ± SD MDA-MB-231; Wnt/β-catenin hyperactive, 72 h; cited from earlier work
MDA-MB-231 cells = conditions: cited from earlier work
BCL9 HD2 domain = conditions: in words; cited from earlier work
SW480 = conditions: read-out: MTs IC50 ± SD SW480; Wnt/β-catenin hyperactive, 72 h; cited from earlier work
β-catenin = conditions: in words; cited from earlier work
A549 = conditions: read-out: MTs IC50 ± SD normal Wnt A549, 72 h; cited from earlier work
[1] = test system: cyclin D1, c-myc, active β-catenin (ABC), total β-catenin in SW480 cells; experiment: Western blot of protein expression; format: cell-based; conditions: 24 h, in words
[2] = test system: Axin2, LEF1, cyclin D1 mRNA in SW480 cells; experiment: qPCR of Wnt target gene mRNA expression; format: cell-based, human; conditions: 24 h, in words
β-catenin/BCL9 PPI = biological target: T1, β-catenin/BCL9 PPI (Homo sapiens, UniProt P35222); experiment: AlphaScreen competitive inhibition assay, β-catenin/BCL9 PPI; format: binding; conditions: in words
T1 sequence (P35222 1-781): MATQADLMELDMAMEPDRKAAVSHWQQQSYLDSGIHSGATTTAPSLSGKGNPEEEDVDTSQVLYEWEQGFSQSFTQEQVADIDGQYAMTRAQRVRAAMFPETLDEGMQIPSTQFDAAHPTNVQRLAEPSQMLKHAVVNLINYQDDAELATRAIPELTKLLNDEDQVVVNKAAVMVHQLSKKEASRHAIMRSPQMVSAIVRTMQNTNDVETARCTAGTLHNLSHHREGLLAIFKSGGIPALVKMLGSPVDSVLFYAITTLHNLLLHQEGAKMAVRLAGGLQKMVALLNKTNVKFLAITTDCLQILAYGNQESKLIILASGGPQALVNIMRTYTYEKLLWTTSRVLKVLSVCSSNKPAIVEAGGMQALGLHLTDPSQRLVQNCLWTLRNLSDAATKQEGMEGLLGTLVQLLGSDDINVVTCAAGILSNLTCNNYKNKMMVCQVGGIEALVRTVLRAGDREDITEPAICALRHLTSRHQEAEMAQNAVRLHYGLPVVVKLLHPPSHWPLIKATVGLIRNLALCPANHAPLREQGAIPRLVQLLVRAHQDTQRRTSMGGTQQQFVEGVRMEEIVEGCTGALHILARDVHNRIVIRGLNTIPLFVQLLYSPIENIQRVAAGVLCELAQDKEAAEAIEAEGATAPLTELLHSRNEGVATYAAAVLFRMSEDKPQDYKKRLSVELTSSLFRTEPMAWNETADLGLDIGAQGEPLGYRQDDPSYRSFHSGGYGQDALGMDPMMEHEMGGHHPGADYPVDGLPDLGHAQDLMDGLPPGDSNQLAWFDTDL

HCT116 cells = experiment: Cell-bound; format: in vitro ADME; conditions: 5 mL DMEM with 10% FBS
[3] = test system: FOPFlash luciferase reporter (three mutant Tcf4 binding sites) in β-catenin activated HEK293 cells; experiment: FOPFlash luciferase reporter assay; format: cell-based; conditions: in words; for effect on FOPFlash luciferase reporter activity: β-catenin activated HEK293 cells
[4] = test system: β-catenin/BCL9 PPI in HCT116 cells; experiment: Co-IP in whole cells; format: cell-based; conditions: 24 h, in words
β-catenin/E-cadherin PPI = biological target: T2, β-catenin/E-cadherin PPI (Homo sapiens, UniProt P35222); experiment: AlphaScreen selectivity assay, β-catenin/E-cadherin PPI; format: binding; conditions: for selectivity of BCL9/cadherin: ratio of Ki β-catenin/E-cadherin over Ki β-catenin/BCL9
T2 sequence (P35222 1-781): T1 sequence (P35222 1-781)

[5] = test system: full-length β-catenin/full-length BCL9 PPI in HCT116 cell lysates; experiment: Co-IP in cell lysates; format: cell-based; conditions: 4 h incubation with HCT116 cell lysates, in words
SW480 cells = experiment: LDH release cytotoxicity assay; format: cell-based; conditions: 4 h incubation, in words
In short: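 SW480 cells were seeded at 2 × 10^4 cells/well, held overnight at 37 °C, then exposed to various concentrations of test compound for 4 h. The culture supernatant was reacted with the commercial LDH kit reagents and read at 490 nm. Percent cytotoxicity was calculated from experimental, background and maximum LDH release. Run in triplicate.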

BCL9 (Homo sapiens) = BCL9 (Homo sapiens) (UniProt O00512); conditions: cited from earlier work
Sequence of BCL9 (Homo sapiens) (O00512 whole entry): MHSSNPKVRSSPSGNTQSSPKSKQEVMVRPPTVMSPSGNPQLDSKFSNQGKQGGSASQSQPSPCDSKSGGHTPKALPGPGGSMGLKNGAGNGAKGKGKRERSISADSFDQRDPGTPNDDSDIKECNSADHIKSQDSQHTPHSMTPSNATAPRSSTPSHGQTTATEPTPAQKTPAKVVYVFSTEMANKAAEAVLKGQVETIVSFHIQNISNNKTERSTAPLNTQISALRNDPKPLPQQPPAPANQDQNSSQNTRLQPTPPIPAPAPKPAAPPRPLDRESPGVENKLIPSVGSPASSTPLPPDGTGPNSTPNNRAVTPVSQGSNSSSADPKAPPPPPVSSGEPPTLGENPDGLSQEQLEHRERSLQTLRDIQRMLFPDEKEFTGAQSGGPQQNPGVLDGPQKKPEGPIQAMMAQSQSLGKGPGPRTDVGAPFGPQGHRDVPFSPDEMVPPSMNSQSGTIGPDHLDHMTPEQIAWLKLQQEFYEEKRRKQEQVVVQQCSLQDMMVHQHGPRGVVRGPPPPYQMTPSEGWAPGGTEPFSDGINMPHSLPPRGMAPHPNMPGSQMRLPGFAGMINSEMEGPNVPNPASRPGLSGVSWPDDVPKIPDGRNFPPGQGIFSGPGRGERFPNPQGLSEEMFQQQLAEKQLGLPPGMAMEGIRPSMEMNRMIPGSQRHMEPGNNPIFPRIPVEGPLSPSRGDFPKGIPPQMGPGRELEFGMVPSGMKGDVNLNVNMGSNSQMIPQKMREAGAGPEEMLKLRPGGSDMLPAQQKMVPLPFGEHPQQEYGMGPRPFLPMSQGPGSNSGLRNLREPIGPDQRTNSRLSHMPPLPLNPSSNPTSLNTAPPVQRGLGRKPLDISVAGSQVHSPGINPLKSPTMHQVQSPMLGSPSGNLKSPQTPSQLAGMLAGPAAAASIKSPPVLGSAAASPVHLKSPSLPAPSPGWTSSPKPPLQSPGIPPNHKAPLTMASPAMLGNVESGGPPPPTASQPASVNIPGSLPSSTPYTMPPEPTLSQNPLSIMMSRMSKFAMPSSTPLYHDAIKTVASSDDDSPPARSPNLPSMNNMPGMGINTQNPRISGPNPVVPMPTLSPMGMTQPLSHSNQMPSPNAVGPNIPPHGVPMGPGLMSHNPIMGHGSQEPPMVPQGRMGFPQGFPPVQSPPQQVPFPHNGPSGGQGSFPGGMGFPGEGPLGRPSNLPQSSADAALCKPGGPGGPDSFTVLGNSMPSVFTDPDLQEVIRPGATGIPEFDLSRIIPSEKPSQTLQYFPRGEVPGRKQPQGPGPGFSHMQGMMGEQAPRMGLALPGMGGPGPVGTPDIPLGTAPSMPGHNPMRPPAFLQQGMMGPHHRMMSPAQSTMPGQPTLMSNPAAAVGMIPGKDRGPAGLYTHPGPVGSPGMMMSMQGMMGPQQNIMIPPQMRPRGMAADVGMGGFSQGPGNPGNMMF

AlphaScreen biochemical inhibitory activity compared with 1 (β-catenin/BCL9 PPI) | Ki (β-catenin/E-cadherin PPI) [µM] | selectivity of BCL9/cadherin (β-catenin/E-cadherin PPI) [fold] | Compound | level of E-cadherin-bound β-catenin (total β-catenin) [1] | level of the active form of β-catenin (ABC) [1] | protein expression levels of cyclin D1 and c-myc [1] | mRNA expression of Wnt target genes Axin2, cyclin D1 and LEF1 [2] | mRNA expression of house-keeper gene HPRT [2] | effect on FOPFlash luciferase reporter activity [3] | also measured
– | – | – | Cl.Cl.O=C(Nc1ccc(O[C@H]2CCNC2)c(-c2ccc(F)cc2)c1)c1ccc(O[C@H]2CCNC2)c(-c2ccc(F)c(F)c2)c1 [Compound 1] | – | – | – | – | – | – | IC50 (HCT116): 3.1 ± 0.83 µM; IC50 (MDA-MB-231): 2300 ± 250 nM; cell-bound concentration at 4 °C (MDA-MB-231 cells; 6 h incubation at 4 °C, 5 mL DMEM with 10% FBS): 1 nmol/million MDA-MB-231 cells; cell-bound concentration at 37 °C (MDA-MB-231 cells; 6 h incubation, 5 mL DMEM with 10% FBS, input concentration 2 μM): 6.7 nmol/million MDA-MB-231 cells; amount bound with the cell membrane by the nonspecific manner (MDA-MB-231 cells; MDA-MB-231 cells): 15%; binding with BCL9 HD2 domain in ITC (BCL9 HD2 domain): not the BCL9 HD2 domain; IC50 (SW480): 3.5 ± 0.32 µM; binding with β-catenin in ITC (β-catenin): bind with β-catenin; IC50 (A549): 8.8 ± 0.62 µM
– | – | – | Cl.Cl.O=C(Nc1ccc(O[C@H]2CCNC2)c(-c2ccc(F)cc2)c1)c1ccc(O[C@H]2CCNC2)c(-c2ccc3ccsc3c2)c1 [Compound 3, 3-(Benzo[b]thiophen-6-yl)-N-(4′-fluoro-6-(((S)-pyrrolidin-3-yl)-oxy)-[1,1′-biphenyl]-3-yl)-4-(((S)-pyrrolidin-3-yl)oxy)benzamide Dihydrochloride] | no effect | inhibit the level of the active form of β-catenin (ABC) | significantly decreased | dose-dependently inhibited | did not inhibit | – | –
comparable with that of 1 | – | – | Cl.Cl.O=C(Nc1ccc(O[C@H]2CCNC2)c(-c2cccc(-c3nn[nH]n3)c2)c1)c1ccc(O[C@H]2CCNC2)c(-c2ccc(F)c(F)c2)c1 [Compound 27, 3′,4′-Difluoro-6-((S)-pyrrolidin-3-yloxy)-N-(6-((S)-pyrrolidin-3-yloxy)-3′-(2H-tetrazol-5-yl)-[1,1′-biphenyl]-3-yl)-[1,1′-biphenyl]-3-carboxamide Dihydrochloride] | – | – | – | – | – | – | –
– | > 915 | >1900 | Cl.Cl.O=C(Nc1ccc(O[C@@H]2CCNC2)c(-c2cccc(-c3nn[nH]n3)c2)c1)c1ccc(O[C@H]2CCNC2)c(-c2ccc(F)c(F)c2)c1 [Compound 29, 3′,4′-Difluoro-6-(((S)-pyrrolidin-3-yl)oxy)-N-(6-(((R)-pyrrolidin-3-yl)oxy)-3′-(2H-tetrazol-5-yl)-[1,1′-biphenyl]-3-yl)-[1,1′-biphenyl]-3-carboxamide Dihydrochloride] | no effect | inhibit the level of the active form of β-catenin (ABC) | significantly decreased | dose-dependently inhibited | did not inhibit | specific for the Wnt/β-catenin signaling pathway | cell-bound concentration at 4 °C (HCT116 cells; 6 h incubation at 4 °C): 5.1 nmol/million HCT116 cells; cell-bound concentration at 37 °C (HCT116 cells; 6 h incubation, input concentration 50 μM): 6.6 nmol/million HCT116 cells; effect on FOPFlash luciferase reporter activity up to 200 μM ([3]; up to the concentration of 200 μM): no effect; disruption of β-catenin/BCL9 PPI in cells [4]: inhibited the β-catenin/BCL9 PPI in a dose-dependent manner; disruption of full-length β-catenin/full-length BCL9 PPI [5]: dose-dependently disrupt; cytotoxicity in LDH release assay (SW480 cells): did not exhibit cytotoxicity; also recorded: did not show cytotoxicity
comparable with that of 1 | > 915 | >570 | Cl.Cl.O=C(Nc1ccc(O[C@@H]2CCNC2)c(-c2cccc(-c3nn[nH]n3)c2)c1)c1ccc(O[C@H]2CCNC2)c(-c2ccc3ccsc3c2)c1 [Compound 30, (R)-3-((5-(3-(Benzo[b]thiophen-6-yl)-4-(((S)-pyrrolidin-1-ium-3-yl)oxy)benzamido)-3′-(2H-tetrazol-5-yl)-[1,1′-biphenyl]-2-yl)oxy)-pyrrolidin-1-ium Chloride] | – | – | – | – | – | specific for the Wnt/β-catenin signaling pathway | –
– | – | – | β-catenin (from UniProt P35222) | – | – | – | – | – | – | Kd (BCL9 (Homo sapiens)): 470 nM
